Results published in ChEMBL document CHEMBL1151448, “Comparative antianaerobic activities of doripenem determined by MIC and time-kill analysis” (2008).
Values after ≈ are worked out from the molar mass of the structure shown. Active and inactive are the calls of the source. The calls are words filed in the database; no cut-off is given here.

Assays:
Fusobacterium nucleatum [1] = experiment: Antimicrobial activity against beta lactamase-positive Fusobacterium nucleatum isolated from intra-abdominal infection and pelvic inflammatory disease patients after 48 hrs by time kill analysis; assay type: functional
How it was run: (§1)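 The MIC was read by inspecting macrodilution time-kill tubes. Vials held prereduced brucella broth with 5% laked horse blood cells, hemin 5 μg/ml and vitamin K1 1 μg/ml. Final inoculum was 10^6–10^7 CFU/ml, prepared inside the anaerobe chamber. Vials were incubated 48 h at 35°C in a shaking water bath.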

[2] = test system: Bacteroides thetaiotaomicron; experiment: Bactericidal activity against beta lactamase-positive Bacteroides thetaiotaomicron isolated from intra-abdominal infection and pelvic inflammatory disease patients assessed as bacterial killing at MIC after 24 hrs by time kill analysis; assay type: functional
How it was run: (§2)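 Macrodilution time-kill in prereduced brucella broth with 5% laked horse blood, hemin 5 μg/ml and vitamin K1 1 μg/ml, at final inoculum 10^6–10^7 CFU/ml. […] Viable counts were taken at 6, 12, 24 and 48 h on plates incubated 48 h anaerobically. 99.9% kill was taken as bactericidal.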

[3] = test system: Peptoniphilus asaccharolyticus; experiment: Antimicrobial activity against Peptoniphilus asaccharolyticus isolated from intra-abdominal infection and pelvic inflammatory disease patients after 48 hrs by agar dilution method; assay type: functional
How it was run: (§3)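 CLSI agar dilution on brucella blood agar supplemented with laked sheep blood, hemin and vitamin K. Inocula of about 1 × 10^5 CFU/spot were applied by Steers replicator, and plates were incubated 48 h at 35°C in an anaerobic glove box. MIC was the concentration giving marked growth reduction versus the anaerobic control plate. QC strains were included each run, and β-lactamase was detected by Cefinase disk.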

Prevotella intermedia [4] = experiment: Bactericidal activity against beta lactamase-positive Prevotella intermedia isolated from intra-abdominal infection and pelvic inflammatory disease patients assessed as bacterial killing at MIC after 24 hrs by time kill analysis; assay type: functional
How it was run: (§4)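 Anaerobic macrodilution time-kill. Inoculum from brucella blood plates, prepared and diluted in prereduced brucella broth inside the anaerobe chamber. Final 10^6 to 10^7 CFU/ml in prereduced brucella broth with 5% laked horse blood cells, 5 μg/ml hemin and 1 μg/ml vitamin K1. […] Shaken at 35°C for 48 h. Viable counts taken at 6, 12, 24 and 48 h. 99.9% kill taken as bactericidal.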

[Clostridium] innocuum = Antimicrobial activity against Clostridium innocuum isolated from intra-abdominal infection and pelvic inflammatory disease patients after 48 hrs by agar dilution method; assay type: functional; how it was run: as §3
Parvimonas micra = experiment: Antimicrobial activity against Micromonas micros isolated from intra-abdominal infection and pelvic inflammatory disease patients after 48 hrs by agar dilution method; assay type: functional; how it was run: as §3
Clostridioides difficile [5] = experiment: Bactericidal activity against Clostridium difficile isolated from intra-abdominal infection and pelvic inflammatory disease patients assessed as bacterial killing at 2 times MIC after 48 hrs by time kill analysis; assay type: functional; how it was run: as §2
[6] = test system: Paraclostridium bifermentans; experiment: Antimicrobial activity against Clostridium bifermentans isolated from intra-abdominal infection and pelvic inflammatory disease patients after 48 hrs by agar dilution method; assay type: functional; how it was run: as §3
Prevotella corporis = experiment: Antimicrobial activity against beta lactamase-positive Prevotella corporis isolated from intra-abdominal infection and pelvic inflammatory disease patients after 48 hrs by agar dilution method; assay type: functional; how it was run: as §3
Phocaeicola vulgatus = experiment: Antimicrobial activity against beta lactamase-positive Bacteroides vulgatus isolated from intra-abdominal infection and pelvic inflammatory disease patients after 48 hrs by agar dilution method; assay type: functional; how it was run: as §3
Clostridioides difficile [7] = experiment: Bactericidal activity against Clostridium difficile isolated from intra-abdominal infection and pelvic inflammatory disease patients assessed as bacterial killing at MIC after 24 hrs by time kill analysis; assay type: functional; how it was run: as §2
Fusobacterium nucleatum [8] = experiment: Bactericidal activity against beta lactamase-positive Fusobacterium nucleatum isolated from intra-abdominal infection and pelvic inflammatory disease patients assessed as bacterial killing at MIC after 24 hrs by time kill analysis; assay type: functional; how it was run: as §4
Clostridioides difficile [9] = experiment: Bactericidal activity against Clostridium difficile isolated from intra-abdominal infection and pelvic inflammatory disease patients assessed as 99.9% bacterial killing at 2 times MIC after 48 hrs by time kill analysis; assay type: functional, organism-based; how it was run: as §2
Thomasclavelia ramosa = experiment: Antimicrobial activity against Clostridium ramosum isolated from intra-abdominal infection and pelvic inflammatory disease patients after 48 hrs by agar dilution method; assay type: functional; how it was run: as §3
Prevotella intermedia [10] = experiment: Antimicrobial activity against beta lactamase-positive Prevotella intermedia isolated from intra-abdominal infection and pelvic inflammatory disease patients after 48 hrs by time kill analysis; assay type: functional; how it was run: as §1
[11] = test system: Enterocloster clostridioformis; experiment: Antimicrobial activity against Clostridium clostridioforme isolated from intra-abdominal infection and pelvic inflammatory disease patients after 48 hrs by agar dilution method; assay type: functional; how it was run: as §3
[12] = test system: Bacteroides thetaiotaomicron; experiment: Antimicrobial activity against beta lactamase-positive Bacteroides thetaiotaomicron isolated from intra-abdominal infection and pelvic inflammatory disease patients after 48 hrs by agar dilution method; assay type: functional; how it was run: as §3
Porphyromonas gingivalis = experiment: Antimicrobial activity against Porphyromonas gingivalis isolated from intra-abdominal infection and pelvic inflammatory disease patients after 48 hrs by agar dilution method; assay type: functional; how it was run: as §3
Finegoldia magna [13] = experiment: Antimicrobial activity against beta lactamase-positive Finegoldia magna isolated from intra-abdominal infection and pelvic inflammatory disease patients after 48 hrs by time kill analysis; assay type: functional; how it was run: as §1
[14] = test system: Bacteroides thetaiotaomicron; experiment: Bactericidal activity against beta lactamase-positive Bacteroides thetaiotaomicron isolated from intra-abdominal infection and pelvic inflammatory disease patients assessed as bacterial killing at 2 times MIC after 48 hrs by time kill analysis; assay type: functional; how it was run: as §2
Prevotella nigrescens = experiment: Antimicrobial activity against beta lactamase-positive Prevotella nigrescens isolated from intra-abdominal infection and pelvic inflammatory disease patients after 48 hrs by agar dilution method; assay type: functional; how it was run: as §3
Anaerococcus tetradius = experiment: Antimicrobial activity against Anaerococcus tetradius isolated from intra-abdominal infection and pelvic inflammatory disease patients after 48 hrs by agar dilution method; assay type: functional; how it was run: as §3
Prevotella disiens = experiment: Antimicrobial activity against beta lactamase-positive Prevotella disiens isolated from intra-abdominal infection and pelvic inflammatory disease patients after 48 hrs by agar dilution method; assay type: functional; how it was run: as §3
Anaerococcus prevotii = experiment: Antimicrobial activity against Anaerococcus prevotii isolated from intra-abdominal infection and pelvic inflammatory disease patients after 48 hrs by agar dilution method; assay type: functional; how it was run: as §3
Fusobacterium varium = experiment: Antimicrobial activity against Fusobacterium varium isolated from intra-abdominal infection and pelvic inflammatory disease patients after 48 hrs by agar dilution method; assay type: functional; how it was run: as §3
Bacteroides fragilis [15] = experiment: Bactericidal activity against beta lactamase-positive Bacteroides fragilis isolated from intra-abdominal infection and pelvic inflammatory disease patients assessed as bacterial killing at 2 times MIC after 48 hrs by time kill analysis; assay type: functional; how it was run: as §2
Bacteroides fragilis [16] = experiment: Antimicrobial activity against beta lactamase-positive Bacteroides fragilis isolated from intra-abdominal infection and pelvic inflammatory disease patients after 48 hrs by agar dilution method; assay type: functional; how it was run: as §3
[17] = test system: Paeniclostridium sordellii; experiment: Antimicrobial activity against Clostridium sordellii isolated from intra-abdominal infection and pelvic inflammatory disease patients after 48 hrs by agar dilution method; assay type: functional; details: Paraclostridium sordellii; how it was run: as §3
Fusobacterium nucleatum [18] = experiment: Antimicrobial activity against beta lactamase-positive Fusobacterium nucleatum isolated from intra-abdominal infection and pelvic inflammatory disease patients after 48 hrs by agar dilution method; assay type: functional; how it was run: as §3
Finegoldia magna [19] = experiment: Bactericidal activity against beta lactamase-positive Finegoldia magna isolated from intra-abdominal infection and pelvic inflammatory disease patients assessed as bacterial killing at 2 times MIC after 48 hrs by time kill analysis; assay type: functional; how it was run: as §4
[20] = test system: Prevotella melaninogenica; experiment: Antimicrobial activity against beta lactamase-positive Prevotella melaninogenica isolated from intra-abdominal infection and pelvic inflammatory disease patients after 48 hrs by agar dilution method; assay type: functional; how it was run: as §3

C[C@@H](O)[C@H]1C(=O)N2C(C(=O)O)=C(S[C@@H]3CN[C@H](C(=O)Nc4cccc(C(=O)O)c4)C3)[C@H](C)[C@H]12
MIC (Fusobacterium nucleatum [1]): 0.008 µg/mL (≈ 0.0168 µM)
Activity [2]: 90%
MIC [3]: ≤ 0.016 µg/mL
MIC50 [3]: ≤ 0.016 µg/mL
MIC90 [3]: 0.06 µg/mL (≈ 0.126 µM)
Activity (Prevotella intermedia [4]): 90%
MIC ([Clostridium] innocuum): 2 µg/mL (≈ 4.21 µM)
MIC50 ([Clostridium] innocuum): 2 µg/mL (≈ 4.21 µM)
MIC50 (Parvimonas micra): 0.03 µg/mL (≈ 0.0631 µM)
MIC90 (Parvimonas micra): 0.125 µg/mL (≈ 0.263 µM)
Activity (Clostridioides difficile [5]): 99%
MIC [6]: 0.125 µg/mL (≈ 0.263 µM)
MIC50 (Prevotella corporis): 0.03 µg/mL (≈ 0.0631 µM)
MIC90 (Prevotella corporis): 0.06 µg/mL (≈ 0.126 µM)
MIC50 (Phocaeicola vulgatus): 0.125 µg/mL (≈ 0.263 µM)
MIC90 (Phocaeicola vulgatus): 2 µg/mL (≈ 4.21 µM)
Activity (Clostridioides difficile [7]): 90%
Activity (Fusobacterium nucleatum [8]): 90%
Activity (Clostridioides difficile [9]): inactive
MIC (Thomasclavelia ramosa): 1 µg/mL (≈ 2.1 µM)
MIC50 (Thomasclavelia ramosa): 1 µg/mL (≈ 2.1 µM)
MIC (Prevotella intermedia [10]): 0.03 µg/mL (≈ 0.0631 µM)
MIC [11]: 1 µg/mL (≈ 2.1 µM)
MIC [12]: 0.5 µg/mL (≈ 1.05 µM)
MIC50 [12]: 0.5 µg/mL (≈ 1.05 µM)
MIC90 [12]: 1 µg/mL (≈ 2.1 µM)
MIC (Porphyromonas gingivalis): ≤ 0.016 µg/mL
MIC (Finegoldia magna [13]): 0.03 µg/mL (≈ 0.0631 µM)
Activity [14]: 99%
MIC50 (Prevotella nigrescens): 0.03 µg/mL (≈ 0.0631 µM)
MIC90 (Prevotella nigrescens): 0.06 µg/mL (≈ 0.126 µM)
MIC (Anaerococcus tetradius): 0.06 µg/mL (≈ 0.126 µM)
MIC50 (Anaerococcus tetradius): 0.06 µg/mL (≈ 0.126 µM)
MIC50 (Prevotella disiens): 0.06 µg/mL (≈ 0.126 µM)
MIC90 (Prevotella disiens): 0.25 µg/mL (≈ 0.526 µM)
MIC (Anaerococcus prevotii): ≤ 0.016 µg/mL
MIC (Fusobacterium varium): 0.06 µg/mL (≈ 0.126 µM)
MIC50 (Fusobacterium varium): 0.06 µg/mL (≈ 0.126 µM)
MIC90 (Fusobacterium varium): 0.125 µg/mL (≈ 0.263 µM)
Activity (Bacteroides fragilis [15]): 99%
MIC (Bacteroides fragilis [16]): 0.25 µg/mL (≈ 0.526 µM)
MIC50 (Bacteroides fragilis [16]): 0.25 µg/mL (≈ 0.526 µM)
MIC90 (Bacteroides fragilis [16]): 2 µg/mL (≈ 4.21 µM)
MIC [17]: 0.03 µg/mL (≈ 0.0631 µM)
MIC (Fusobacterium nucleatum [18]): ≤ 0.016 µg/mL
MIC50 (Fusobacterium nucleatum [18]): ≤ 0.016 µg/mL
MIC90 (Fusobacterium nucleatum [18]): 0.03 µg/mL (≈ 0.0631 µM)
Activity (Finegoldia magna [19]): 99%

C[C@@H](O)[C@H]1C(=O)N2C(C(=O)O)=C(S[C@@H]3CN[C@H](CNS(N)(=O)=O)C3)[C@H](C)[C@H]12 [DORIPENEM]
MIC50 [20]: 0.03 µg/mL (≈ 0.0713 µM)
MIC90 [20]: 0.06 µg/mL (≈ 0.143 µM)
MIC (Fusobacterium nucleatum [1]): 0.016 µg/mL (≈ 0.038 µM)
Activity [2]: 90%
MIC [3]: ≤ 0.016 µg/mL
MIC50 [3]: ≤ 0.016 µg/mL
MIC90 [3]: 0.03 µg/mL (≈ 0.0713 µM)
Activity (Prevotella intermedia [4]): 90%
MIC ([Clostridium] innocuum): 1 µg/mL (≈ 2.38 µM)
MIC50 ([Clostridium] innocuum): 1 µg/mL (≈ 2.38 µM)
MIC (Parvimonas micra): ≤ 0.016 µg/mL
MIC50 (Parvimonas micra): ≤ 0.016 µg/mL
MIC90 (Parvimonas micra): 0.06 µg/mL (≈ 0.143 µM)
Activity (Clostridioides difficile [5]): 99%
MIC [6]: 0.06 µg/mL (≈ 0.143 µM)
MIC (Prevotella corporis): 0.03 µg/mL (≈ 0.0713 µM)
MIC50 (Prevotella corporis): 0.03 µg/mL (≈ 0.0713 µM)
MIC90 (Prevotella corporis): 0.06 µg/mL (≈ 0.143 µM)
MIC50 (Phocaeicola vulgatus): 0.25 µg/mL (≈ 0.595 µM)
MIC90 (Phocaeicola vulgatus): 1 µg/mL (≈ 2.38 µM)
Activity (Clostridioides difficile [7]): 90%
Activity (Fusobacterium nucleatum [8]): 90%
Activity (Clostridioides difficile [9]): inactive
MIC (Thomasclavelia ramosa): 0.5 µg/mL (≈ 1.19 µM)
MIC50 (Thomasclavelia ramosa): 0.5 µg/mL (≈ 1.19 µM)
MIC (Prevotella intermedia [10]): 0.06 µg/mL (≈ 0.143 µM)
MIC [11]: 1 µg/mL (≈ 2.38 µM)
MIC [12]: 0.25 µg/mL (≈ 0.595 µM)
MIC50 [12]: 0.25 µg/mL (≈ 0.595 µM)
MIC90 [12]: 0.5 µg/mL (≈ 1.19 µM)
MIC (Porphyromonas gingivalis): ≤ 0.016 µg/mL
MIC (Finegoldia magna [13]): 0.06 µg/mL (≈ 0.143 µM)
Activity [14]: 99%
MIC50 (Prevotella nigrescens): 0.03 µg/mL (≈ 0.0713 µM)
MIC90 (Prevotella nigrescens): 0.06 µg/mL (≈ 0.143 µM)
MIC50 (Anaerococcus tetradius): 0.03 µg/mL (≈ 0.0713 µM)
MIC50 (Prevotella disiens): 0.06 µg/mL (≈ 0.143 µM)
MIC90 (Prevotella disiens): 0.125 µg/mL (≈ 0.297 µM)
MIC (Anaerococcus prevotii): 0.03 µg/mL (≈ 0.0713 µM)
MIC50 (Fusobacterium varium): 0.125 µg/mL (≈ 0.297 µM)
MIC90 (Fusobacterium varium): 0.125 µg/mL (≈ 0.297 µM)
Activity (Bacteroides fragilis [15]): 99%
MIC50 (Bacteroides fragilis [16]): 0.25 µg/mL (≈ 0.595 µM)
MIC90 (Bacteroides fragilis [16]): 1 µg/mL (≈ 2.38 µM)
MIC [17]: 0.03 µg/mL (≈ 0.0713 µM)
MIC (Fusobacterium nucleatum [18]): ≤ 0.016 µg/mL
MIC50 (Fusobacterium nucleatum [18]): ≤ 0.016 µg/mL
MIC90 (Fusobacterium nucleatum [18]): 0.03 µg/mL (≈ 0.0713 µM)
Activity (Finegoldia magna [19]): 99%
